In PubChem BioAssay AID504654 (Molecular Libraries Program, Specialized Chemistry Center, …, 2011):
Active and inactive are the calls of the source.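 The calls were made as follows: active = IC50 of at least 20 µM; inactive = IC50 below 20 µM.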

biological target: HeLa ODD-luciferase turnover, degradation rate luminescence; assay: p97-independent proteasomal reporter degradation blockers – cell-based, HeLa, luminescence, counter-screen for p97 inhibitor project, SAR follow-up (AID 504654)
Summary of the method: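 Assay system: human HeLa line with stable ODD-luciferase reporter / Buffer or medium: DMEM, 2.5% FBS, cycloheximide 50 µg/mL / Probe or stimulus: MG132 4 µM proteasome block before chase, then washed out / Timing: 1 h MG132 block, 70/90/120/150 min chase / Signal: luminescence after luciferin substrate addition / Evaluation: IC50 from Langmuir fit of percent remaining degradation rate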

| Compound | IC50 |
| --- | --- |
| Cc1ccc(CNc2nc(NCc3ccccc3)c3ccccc3n2)cc1 | inactive |
| Brc1cccc(CNc2nc(NCc3ccccc3)c3ccccc3n2)c1 | inactive |
| COc1cccc2c(NCc3ccccc3)nc(Nc3nc4ccccc4n3C)nc12 | inactive |
| FC(F)(F)c1ccc(CNc2nc(NCc3ccccc3)c3ccccc3n2)cc1 | inactive |

Results, then the compound that gave them:

| IC50 | Compound |
| --- | --- |
| inactive | c1ccc(CNc2nc(N3CCOc4ccccc43)nc3ccsc23)cc1 |
| inactive | COc1cccc2c(NCc3ccccc3)nc(NCc3ccccc3)nc12 |
| inactive | COc1cccc2c(NCc3ccccc3)nc(NCc3cccs3)nc12 |
| > 20 µM | COc1cccc2c(NCc3ccccc3)nc(-n3c(=O)oc4ccccc43)nc12 |
| inactive | Fc1cccc(CNc2nc(NCc3ccccc3)c3ccccc3n2)c1 |
| inactive | COc1cccc2c(NCc3ccccc3)nc(Nc3cccc(Cl)c3)nc12 |
